Assays:
[1] = tested on: Human immunodeficiency virus 2; assay: Antiviral activity against HIV2 ROD infected in human MT4 cells assessed as reduction in virus-induced cytopathic effect after 5 days by MTT assay; conditions: Human immunodeficiency virus 2, ISOLATE ROD, MT4, 120 h
[2] = target: Human immunodeficiency virus type 1 reverse transcriptase (Human immunodeficiency virus 1, UniProt Q72547); assay: Inhibition of recombinant HIV1 reverse transcriptase using (DIG)-dUTP and biotin-labeled dNTPs as substrate after 1 hr by ELISA
[3] = Selectivity ratio of CC50 for human MT4 cells to EC50 for HIV1 RES056 infected in human MT4 cells; type: toxicity, cell-based; conditions: read-out: Ratio CC50/EC50
MT4 = assay: Cytotoxicity against human MT4 cells after 5 days by MTT assay; type: cell-based; conditions: mt4, 120 h
[4] = tested on: Human immunodeficiency virus 1; assay: Antiviral activity against wild type HIV1 3B infected in human MT4 cells assessed as reduction in virus-induced cytopathic effect after 5 days by MTT assay; type: functional, organism-based; conditions: Human immunodeficiency virus 1, 3B, MT4, 120 h
[5] = tested on: Human immunodeficiency virus 1; assay: Antiviral activity against HIV1 RES056 infected in human MT4 cells assessed as reduction in virus-induced cytopathic effect after 5 days by MTT assay; type: functional, organism-based; conditions: Human immunodeficiency virus 1, RES056, MT4, 120 h
[6] = Selectivity ratio of CC50 for human MT4 cells to EC50 for HIV1 3B infected in human MT4 cells; type: toxicity, cell-based; conditions: read-out: Ratio CC50/EC50
[7] = tested on: Human immunodeficiency virus 1; assay: Antiviral activity against HIV1 harboring reverse transcriptase Y181C mutant infected in human MT4 cells assessed as reduction in virus-induced cytopathic effect after 5 days by MTT assay; type: functional, organism-based; conditions: Human immunodeficiency virus 1, MT4, 120 h
[8] = tested on: Human immunodeficiency virus 1; assay: Resistance factor, ratio of EC50 for HIV1 harboring reverse transcriptase E138K mutant to EC50 for wild type HIV1; type: functional
Outline: (§1)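 The resistance factor is the EC50 against the mutant strain divided by the EC50 against wild-type HIV-1. Both were measured in MT-4 cells by MTT read-out of protection from virus-induced cytopathicity.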

[9] = tested on: Human immunodeficiency virus 1; assay: Antiviral activity against HIV1 harboring reverse transcriptase E138K mutant infected in human MT4 cells assessed as reduction in virus-induced cytopathic effect after 5 days by MTT assay; type: functional, organism-based; conditions: Human immunodeficiency virus 1, MT4, 120 h
[10] = tested on: Human immunodeficiency virus 1; assay: Resistance factor, ratio of EC50 for HIV1 harboring reverse transcriptase K103N mutant to EC50 for wild type HIV1; type: functional
Outline: as §1

[11] = tested on: Human immunodeficiency virus 1; assay: Antiviral activity against HIV1 harboring reverse transcriptase Y188L mutant infected in human MT4 cells assessed as reduction in virus-induced cytopathic effect after 5 days by MTT assay; type: functional, organism-based; conditions: Human immunodeficiency virus 1, MT4, 120 h
[12] = tested on: Human immunodeficiency virus 1; assay: Resistance factor, ratio of EC50 for HIV1 harboring reverse transcriptase Y188L mutant to EC50 for wild type HIV1; type: functional
Outline: as §1

[13] = tested on: Human immunodeficiency virus 1; assay: Resistance factor, ratio of EC50 for HIV1 harboring reverse transcriptase Y181C mutant to EC50 for wild type HIV1; type: functional
Outline: as §1

[14] = tested on: Human immunodeficiency virus 1; assay: Resistance factor, ratio of EC50 for HIV1 harboring reverse transcriptase L100I mutant to EC50 for wild type HIV1; type: functional
Outline: as §1

[15] = tested on: Human immunodeficiency virus 1; assay: Antiviral activity against HIV1 harboring reverse transcriptase K103N mutant infected in human MT4 cells assessed as reduction in virus-induced cytopathic effect after 5 days by MTT assay; type: functional, organism-based; conditions: Human immunodeficiency virus 1, MT4, 120 h
[16] = tested on: Human immunodeficiency virus 1; assay: Antiviral activity against HIV1 harboring reverse transcriptase F227L/V106A double mutant infected in human MT4 cells assessed as reduction in virus-induced cytopathic effect after 5 days by MTT assay; type: functional, organism-based; conditions: Human immunodeficiency virus 1, MT4, 120 h
[17] = tested on: Human immunodeficiency virus 1; assay: Antiviral activity against HIV1 harboring reverse transcriptase L100I mutant infected in human MT4 cells assessed as reduction in virus-induced cytopathic effect after 5 days by MTT assay; type: functional, organism-based; conditions: Human immunodeficiency virus 1, MT4, 120 h
[18] = tested on: Human immunodeficiency virus 1; assay: Resistance factor, ratio of EC50 for HIV1 harboring reverse transcriptase F227L/V106A double mutant to EC50 for wild type HIV1; type: functional
Outline: as §1

TZM = assay: Cytotoxicity against human TZM-bl cells after 4 days by XTT assay; type: cell-based; conditions: 96 h
[19] = Selectivity ratio of CC50 for human TZM-bl cells to EC50 for HIV1 NL4-3 infected in human TZM-bl cells; type: toxicity, cell-based; conditions: read-out: Ratio CC50/EC50
Outline: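 The selectivity index is CC50/EC50 in TZM-bl cells against NL4-3. […] The highest concentration tested was 125 ng/mL.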

[20] = tested on: Human immunodeficiency virus 1; assay: Antiviral activity against HIV1 NL4-3 infected in human TZM-bl cells after 2 days by luciferase-bright glo assay; type: functional, organism-based; conditions: Human immunodeficiency virus 1, NL4-3, TZM-bl, 48 h

Row | SMILES | EC50 [1] [nM] | IC50 [2] [nM] | selectivity ratio [3] | CC50 (MT4) [nM] | EC50 [4] [nM] | EC50 [5] [nM] | selectivity ratio [6] | CC50 (TZM) [nM] | selectivity ratio [19] | EC50 [20] [nM] | other results
1 | Cc1cc(C#N)cc(C)c1Oc1nc(NC2CCN(Cc3cccc(C(N)=O)c3)CC2)nc2c1CCCC2 | > 158000 | 101 | 50 | 158000 | 6.5 | 3150 | 24400 | – | – | – | –
2 | Cc1cc(C#N)cc(C)c1Oc1nc(NC2CCN(Cc3ccc([N+](=O)[O-])cc3)CC2)nc2c1CCC2 | > 8730 | 241 | 9 | 8730 | 14.5 | 941 | 599 | – | – | – | –
3 | Cc1cc(C#N)cc(C)c1Oc1nc(NC2CCN(Cc3ccc(S(N)(=O)=O)cc3)CC2)nc2c1CSC2 | ≥ 26700 | 410 | 36 | 26600 | 37.2 | 734 | 715 | – | – | – | –
4 | Cc1cc(C#N)cc(C)c1Oc1nc(NC2CCN(Cc3ccc([N+](=O)[O-])cc3)CC2)nc2c1SCCC2 | > 4000 | – | 6.6 | 4000 | 8.6 | 604 | 465 | – | – | – | –
5 | Cc1cc(C#N)cc(C)c1Oc1nc(NC2CCN(Cc3ccc(S(C)(=O)=O)cc3)CC2)nc2c1CSC2 | ≥ 22700 | 91 | 259 | 45300 | 3.8 | 170 | 11700 | – | – | – | –
6 | Cc1cc(C#N)cc(C)c1Oc1nc(NC2CCN(Cc3ccc(S(N)(=O)=O)cc3)CC2)nc2c1SCCC2 | > 148000 | – | – | ≥ 148000 | 2.7 | 40.6 | – | – | – | – | EC50 [7]: 10.4 nM; Ratio EC50 [8]: 3.1; EC50 [9]: 8.5 nM; Ratio EC50 [10]: 1.9; EC50 [11]: 8 nM; Ratio EC50 [12]: 3; Ratio EC50 [13]: 3.8; Ratio EC50 [14]: 4.7; EC50 [15]: 5.2 nM; EC50 [16]: 22.3 nM; EC50 [17]: 12.9 nM; Ratio EC50 [18]: 8.3
7 | Cc1cc(C#N)cc(C)c1Oc1nc(NC2CCN(Cc3ccc(S(C)(=O)=O)cc3)CC2)nc2c1SCC2 | 13500 | 130 | 257 | 11900 | 5.9 | 46.6 | 2020 | – | – | – | –
8 | Cc1cc(C#N)cc(C)c1Oc1nc(NC2CCN(Cc3ccc([N+](=O)[O-])cc3)CC2)nc2c1SCC2 | > 6180 | 175 | 12 | 6180 | 8 | 495 | 770 | – | – | – | –
9 | Cc1cc(C#N)cc(C)c1Oc1nc(NC2CCN(Cc3ccc([N+](=O)[O-])cc3)CC2)nc2c1CCCC2 | > 29100 | 94 | 4 | 29100 | 77.4 | 6900 | 376 | – | – | – | –
10 | Cc1cc(C#N)cc(C)c1Oc1nc(NC2CC3CCC(C2)N3Cc2ccncc2)nc2ccsc12 (centres undefined) | – | – | – | – | – | – | – | > 251 | 1 | > 251 | –
11 | Cc1cc(C#N)cc(C)c1Oc1nc(NC2CCN(Cc3ccc(S(N)(=O)=O)cc3)CC2)nc2c1CCC2 | 58300 | 91 | – | > 234000 | 1.1 | 25.8 | – | – | – | – | EC50 [7]: 14.2 nM; Ratio EC50 [8]: 38.4; EC50 [9]: 42.3 nM; Ratio EC50 [10]: 10; EC50 [11]: 14 nM; Ratio EC50 [12]: 12.7; Ratio EC50 [13]: 12.9; Ratio EC50 [14]: 5.3; EC50 [15]: 11 nM; EC50 [16]: 35.6 nM; EC50 [17]: 5.9 nM; Ratio EC50 [18]: 32.3
12 | Cc1cc(C#N)cc(C)c1Oc1nc(NC2CN(Cc3cccc(C(N)=O)c3)C2)nc2ccsc12 | – | – | – | – | – | – | – | > 257 | 29 | 8.95 | –
13 | Cc1cc(C#N)cc(C)c1Oc1nc(NC2CCN(Cc3ccc([N+](=O)[O-])cc3)CC2)nc2c1CSC2 | > 27100 | 129 | 24 | 27100 | 11.5 | 1140 | 2340 | – | – | – | –
14 | Cc1cc(C#N)cc(C)c1Oc1nc(NC2CCCN(Cc3cccc(C(N)=O)c3)CC2)nc2ccsc12 (centres undefined) | – | – | – | – | – | – | – | > 237 | 23 | 10.3 | –
15 | Cc1cc(C#N)cc(C)c1Oc1nc(NC2CCCN(Cc3ccncc3)CC2)nc2ccsc12 (centres undefined) | – | – | – | – | – | – | – | > 257 | 8 | 31.7 | –
16 | Cc1cc(C#N)cc(C)c1Oc1nc(NC2CC3CCC(C2)N3Cc2ccc(C(N)=O)cc2)nc2ccsc12 (centres undefined) | – | – | – | – | – | – | – | > 232 | 1 | > 232 | –
17 | Cc1cc(C#N)cc(C)c1Oc1nc(N[C@H]2CCN(Cc3cccc(C(N)=O)c3)C2)nc2ccsc12 | – | – | – | – | – | – | – | > 250 | 1 | > 250 | –
18 | Cc1cc(C#N)cc(C)c1Oc1nc(NC2CCN(Cc3cccc(C(N)=O)c3)CC2)nc2c1CCC2 | > 205000 | 241 | 9 | 205000 | 2 | 26800 | 124000 | – | – | – | –
19 | Cc1cc(C#N)cc(C)c1Oc1nc(NC2CCN(Cc3ccc(S(C)(=O)=O)cc3)CC2)nc2c1CCC2 | 41800 | 157 | 40 | 7450 | 4.9 | 187 | 1500 | – | – | – | –
20 | Cc1cc(C#N)cc(C)c1Oc1nc(NC2CCN(Cc3ccncc3)CC2)nc2c1CCCC2 | 21700 | 72 | 440 | 75800 | 8.6 | 172 | 8750 | – | – | – | –

Source: ChEMBL document CHEMBL4368909, “Identification of Dihydrofuro[3,4- d]pyrimidine Derivatives as Novel HIV-1 Non-Nucleoside Reverse Transcriptase Inhibitors with Promising Antiviral Activities and Desirable Physicochemical Properties” (J Med Chem, 2019)
